Measured values of several laboratories.
Each line is one published result; the experiments were not run side by side.
Read-out: cell growth or viability

SMILES	cell line	method	tested at	time	endpoint	value
CC(C)(C)n1ncc2c(Nc3ccc(OC(F)(F)F)cc3)ncnc21	BaF3	ATP luminescence	–	–	EC50	> 10 µM
COc1cc(N2CCC(N3CCN(C)CC3)CC2)ccc1Nc1ncc(Cl)c(Nc2ccccc2P(C)(C)=O)n1	BaF3	–	–	72 h	GI50	2.1 µM
COc1ccc(-c2ccc(-c3ccc(C(=N)N)nc3)s2)cc1	SF-268	SRB	–	–	GI50	1.76 µM
CNC(=O)c1ccccc1Sc1ccc2c(/C=C/c3ccccn3)n[nH]c2c1	BaF3	ATP luminescence	–	72 h	GI50	1.31 µM
O=C1Nc2ccccc2C1=NNc1nnc2n1N=C(c1ccccc1)CS2	SF-268	SRB	10 µM	–	inhibition	31%
COc1ccc(NC(=O)Nc2ccc(OCc3ncc(C)c(OC)c3C)cc2)cc1	L02	MTT	–	72 h	IC50	> 100 µM
COc1cc(-c2ccc(-c3ccc(C(=N)N)nc3)s2)cc(OC)c1OC	SF-268	SRB	–	–	GI50	14.6 µM
COc1ccccc1S(=O)(=O)Nc1ccc2c(c1)CN(C)C(=O)N2	NALM-6	ATP luminescence	–	–	GI50	8 µM
O=C(N/N=C/c1c(O)ccc2ccccc12)c1cc(-c2ccc3ccccc3c2)n[nH]1	WM-115	MTS	–	72 h	IC50	1.8 µM
COc1ccnc(COc2ccc(NC(=O)Nc3cccc(C(F)(F)F)c3)cc2)c1OC	L02	MTT	–	72 h	IC50	> 100 µM
COc1cccc(Oc2ccccc2NC(=O)CNC(=O)c2cccc3ccccc23)c1	SF-268	SRB	–	48 h	GI50	0.55 µM
COc1ccc(NC(=O)Nc2ccc(OCc3nccc(OCC(F)(F)F)c3C)cc2)cc1	L02	MTT	–	72 h	IC50	> 100 µM
CNC(=O)c1ccccc1Sc1ccc2c(N)n[nH]c2c1	BaF3	CCK-8	–	–	GI50	7.9 µM
C=CC(=O)N1CCC[C@@H](n2nc(-c3ccc(Oc4ccccc4)cc3)c3c(N)ncnc32)C1	NALM-6	ATP luminescence	–	72 h	GI50	2.8 µM
Oc1ccc(Nc2nc(-c3ccc(Cl)cc3)cs2)cc1	WM-115	MTS	–	48 h	IC50	23.8 µM
Nc1n[nH]c2cc(I)ccc12	BaF3	CCK-8	–	–	GI50	> 10 µM
CNC(=O)c1cc(Oc2ccc(NC(=O)Nc3ccc(Cl)c(C(F)(F)F)c3)c(F)c2)ccn1	BaF3	ATP luminescence	–	72 h	GI50	1.81 µM
